What all share (type): functional, cell-based
In assay [1] the test system is MCF7. Nature of the assay: Cytotoxicity against human MCF7 cells after 48 hrs by sulforhodamine B assay. To be noted: MCF7, 48 h. In a few lines:
(§1)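 Cells were seeded at 5×10^4–10^5 per well and allowed to attach for 24 h. Cells were then fixed and SRB-stained, washed with acetic acid, and the dye was recovered in Tris-EDTA for A564. Surviving fraction = OD treated/OD control. IC50 was taken as 50% growth inhibition relative to control, from mean values. Doxorubicin served as reference.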
For orientation: In SRB staining, fixed cells bind dye roughly in proportion to their protein.

For assay [2], the system named is HCT-116. Kind of assay: Cytotoxicity against human HCT116 cells after 48 hrs by sulforhodamine B assay. To be noted: HCT-116, 48 h. The procedure, abridged:
as §1

The test system of assay [3] is HepG2. Kind of assay: Cytotoxicity against human HepG2 cells after 48 hrs by sulforhodamine B assay. The note with it: HepG2, 48 h. In a few lines: as §1

pIC50: −log10 of the molar value.

`CN1CC2C(=O)N(c3ccc(F)cc3)C(=O)C2C12C(=O)Nc1ccc(Cl)cc12` (configuration not stated): the negative-log IC50 (pIC50) – broadly, the negative decadic logarithm of the IC50, by convention in mol/L – in assay [1] was 4.05; in assay [2], 4.14; in assay [3], 4.39.

As to `Cc1ccc(N2C(=O)C3CN(C)C4(C(=O)Nc5ccc(Cl)cc54)C3C2=O)cc1` (configuration not stated), the pIC50 is 4.30 in assay [1], less than 3.90 in assay [2] and 4.20 in assay [3].

In the case of `CN1CC2C(=O)N(c3ccc(Cl)cc3)C(=O)C2C12C(=O)Nc1ccc(Cl)cc12` (configuration not stated), the pIC50 was 4.39 in assay [1], 4.45 in assay [2] and 4.54 in assay [3].

In the case of `COc1ccc2c(c1)C1(C(=O)N2)C2C(=O)N(c3ccc(Cl)cc3)C(=O)C2CN1C` (configuration not stated), the pIC50 in assay [1] is 4.41; in assay [2], 4.32; in assay [3], 4.36.

`COc1ccc2c(c1)C1(C(=O)N2)C2C(=O)N(c3ccc(C)cc3)C(=O)C2CN1C` (configuration not stated): the negative logarithm of the IC50 (pIC50) is 4.33 in assay [1], 4.33 in assay [2] and 4.92 in assay [3].

With `CN1CC2C(=O)N(c3ccc(F)cc3)C(=O)C2C12C(=O)Nc1ccccc12` (configuration not stated), the values for the pIC50 in assay [1], in assay [2] and in assay [3] were 4.47, 4.37 and 4.06, respectively.

Turning to `CN1CC2C(=O)N(c3ccccc3)C(=O)C2C12C(=O)Nc1ccccc12` (configuration not stated), the pIC50 in assay [1] was 4.45; in assay [2] it was 4.20; in assay [3], 4.48.

On to `COc1ccc(N2C(=O)C3CN(C)C4(C(=O)Nc5ccc(OC)cc54)C3C2=O)cc1` (configuration not stated), for which the values for the pIC50 in assay [1], in assay [2] and in assay [3] were 4.37, 4.39 and 4.30, respectively.

With `COc1ccc(N2C(=O)C3CN(C)C4(C(=O)Nc5ccccc54)C3C2=O)cc1` (configuration not stated), the figures for the pIC50 in assay [1], in assay [2] and in assay [3] were 4.32, 4.27 and 4.14, respectively.

Regarding `CN1CC2C(=O)N(c3ccccc3)C(=O)C2C12C(=O)Nc1ccc(Cl)cc12` (configuration not stated), the pIC50 in assay [1] is 4.41; in assay [2] it was 4.48; in assay [3] it was 4.48.

Take `COc1ccc2c(c1)C1(C(=O)N2)C2C(=O)N(c3ccc(F)cc3)C(=O)C2CN1C` (configuration not stated): the pIC50 in assay [1] is 4.36; in assay [2] it was 4.50; in assay [3], 4.56.

On to `Cc1ccc(N2C(=O)C3CN(C)C4(C(=O)Nc5ccccc54)C3C2=O)cc1` (configuration not stated), for which the pIC50 is 4.43 in assay [1], 4.34 in assay [2] and 4.11 in assay [3].

For the molecule `COc1ccc2c(c1)C1(C(=O)N2)C2C(=O)N(c3ccccc3)C(=O)C2CN1C` (configuration not stated), the results for the pIC50 in assay [1], in assay [2] and in assay [3] were 4.35, 4.47 and 4.35, respectively.

Regarding `COc1cccc2c1C(=O)c1c(O)c3c(c(O)c1C2=O)C[C@@](O)(C(=O)CO)C[C@@H]3O[C@H]1C[C@H](N)[C@H](O)[C@H](C)O1` [DOXORUBICIN], the pIC50 in assay [2] was 5.16; in assay [3], 5.13.

Take `COc1ccc(N2C(=O)C3CN(C)C4(C(=O)Nc5ccc(Cl)cc54)C3C2=O)cc1` (configuration not stated): the values for the pIC50 in assay [1], in assay [2] and in assay [3] were 4.42, 4.39 and 4.54, respectively.

In the case of `CN1CC2C(=O)N(c3ccc(Cl)cc3)C(=O)C2C12C(=O)Nc1ccccc12` (configuration not stated), the results for the pIC50 in assay [1], in assay [2] and in assay [3] were 4.37, 4.43 and 4.49, respectively.

Source of the values: ChEMBL document CHEMBL1926515, “Synthesis and QSAR study of novel cytotoxic spiro[3H-indole-3,2'(1'H)-pyrrolo[3,4-c]pyrrole]-2,3',5'(1H,2'aH,4'H)-triones” (Eur J Med Chem, 2012).
